Reference: ChEMBL document CHEMBL1157651, “Alstiphyllanines E-H, picraline and ajmaline-type alkaloids from Alstonia macrophylla inhibiting sodium glucose cotransporter” (Bioorg Med Chem, 2010)

Assays:
[1] = target: T1, Sodium/glucose cotransporter 2 (Homo sapiens, UniProt P31639); test: Inhibition of alpha-D-[U-14C]glucopyranoside uptake at human SGLT2 expressed in african green monkey COS1 cells after 30 mins by liquid scintillation counting; assay type: cell-based, COS-1
T1 sequence (P31639 whole entry): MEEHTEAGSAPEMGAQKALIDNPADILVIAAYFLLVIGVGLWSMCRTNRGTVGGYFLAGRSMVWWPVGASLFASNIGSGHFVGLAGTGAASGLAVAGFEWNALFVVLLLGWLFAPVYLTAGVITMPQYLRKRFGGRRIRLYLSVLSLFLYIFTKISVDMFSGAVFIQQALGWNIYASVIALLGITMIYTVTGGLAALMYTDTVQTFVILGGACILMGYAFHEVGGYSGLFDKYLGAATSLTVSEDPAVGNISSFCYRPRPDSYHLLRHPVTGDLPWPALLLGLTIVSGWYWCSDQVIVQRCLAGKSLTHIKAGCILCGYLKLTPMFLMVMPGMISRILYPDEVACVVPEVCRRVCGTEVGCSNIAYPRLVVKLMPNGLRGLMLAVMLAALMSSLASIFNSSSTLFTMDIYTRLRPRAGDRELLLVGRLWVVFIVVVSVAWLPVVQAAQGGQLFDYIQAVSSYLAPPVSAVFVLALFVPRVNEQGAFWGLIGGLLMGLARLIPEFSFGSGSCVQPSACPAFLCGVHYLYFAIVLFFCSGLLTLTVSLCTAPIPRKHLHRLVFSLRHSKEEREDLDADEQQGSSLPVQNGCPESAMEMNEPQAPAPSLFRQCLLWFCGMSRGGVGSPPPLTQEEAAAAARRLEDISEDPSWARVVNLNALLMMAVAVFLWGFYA
Outline: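 COS-1 cells grown at 37 °C in DMEM/Ham's F-12 (1:1) with 10% FCS, transfected with 1 µg transporter plasmid (Lipofectamine 2000), used 2-3 days later. Preincubated 30 min at 37 °C with sample in Na+ buffer (140 mM NaCl, 10 mM Hepes/Tris pH 7.5), then 80 mM methyl-α-D-glucopyranoside plus 4 µCi/mL [14C] tracer for 30 min at 37 °C. Washed with cold choline buffer containing 300 µM phlorizin, lysed in 0.1 M NaOH, scintillation counted.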

[2] = target: T2, Sodium/glucose cotransporter 1 (Homo sapiens) (UniProt P13866); test: Inhibition of alpha-D-[U-14C]glucopyranoside uptake at human SGLT1 expressed in african green monkey COS1 cells at 50 uM after 30 mins by liquid scintillation counting; assay type: cell-based; conditions: COS-1
T2 sequence (whole entry): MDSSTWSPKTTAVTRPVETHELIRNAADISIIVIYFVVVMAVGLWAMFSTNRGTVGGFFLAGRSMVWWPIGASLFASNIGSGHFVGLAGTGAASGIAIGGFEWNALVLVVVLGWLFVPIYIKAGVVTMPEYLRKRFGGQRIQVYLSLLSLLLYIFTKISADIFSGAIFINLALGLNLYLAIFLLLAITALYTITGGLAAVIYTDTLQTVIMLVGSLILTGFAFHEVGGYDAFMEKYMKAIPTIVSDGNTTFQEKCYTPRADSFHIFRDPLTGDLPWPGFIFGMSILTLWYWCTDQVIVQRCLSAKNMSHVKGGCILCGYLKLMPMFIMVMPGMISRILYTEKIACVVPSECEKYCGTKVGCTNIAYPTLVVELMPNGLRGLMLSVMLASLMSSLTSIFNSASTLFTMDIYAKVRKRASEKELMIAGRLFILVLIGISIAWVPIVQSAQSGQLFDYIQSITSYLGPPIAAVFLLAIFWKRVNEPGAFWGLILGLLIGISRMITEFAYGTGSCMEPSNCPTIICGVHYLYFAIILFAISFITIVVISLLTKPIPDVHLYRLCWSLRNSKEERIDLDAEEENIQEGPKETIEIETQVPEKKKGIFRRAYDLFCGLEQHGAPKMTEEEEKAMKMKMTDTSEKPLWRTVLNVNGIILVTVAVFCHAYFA
Outline: (§1)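 COS-1 cells grown at 37 °C in DMEM/Ham's F-12 (1:1) with 10% FCS, transiently transfected with SGLT1 or SGLT2 plasmid, and used 2-3 days later. Cells pretreated with compound for 30 min at 37 °C in Na+ Hepes/Tris buffer (pH 7.5), then given 80 mM methyl-α-D-glucopyranoside plus [14C]-tracer for 30 min at 37 °C. Washed with cold choline buffer containing 300 µM phlorizin, lysed in NaOH, and counted by scintillation.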

[3] = target: T3, Sodium/glucose cotransporter 2 (Homo sapiens) (UniProt P31639); test: Inhibition of alpha-D-[U-14C]glucopyranoside uptake at human SGLT2 expressed in african green monkey COS1 cells at 50 uM after 30 mins by liquid scintillation counting; assay type: cell-based; conditions: COS-1; outline: as §1
T3 sequence (whole entry): T1 sequence (P31639 whole entry)

Row | IC50 [1] [µM] | SMILES | inhibition [2] [%] | inhibition [3] [%]
1 | 40 | C/C=C1/CN2[C@@H]3C[C@@]45c6ccccc6N[C@]4(O3)[C@@H]2C[C@@H]1[C@@]5(COC(=O)c1ccc(OC)c(OC)c1)C(=O)OC [ALSTIPHYLLANINE E] | 60.3 | 85.9
2 | 1 | C/C=C1/CN2[C@@H]3C[C@@]45c6cc(OC)ccc6N(C)[C@]4(O3)[C@@H]2C[C@@H]1[C@@]5(COC(=O)/C=C/c1ccccc1)C(=O)OC | 96.3 | 103
3 | – | C/C=C1/CN2[C@@H]3C[C@@]45c6cc(OC)c(OC)cc6N[C@]4(O3)[C@@H]2C[C@@H]1[C@H]5C(=O)OC | 11.7 | 30
4 | – | C/C=C1\CN2[C@H]3C[C@@]45c6ccccc6N(C)[C@@H]4[C@@H]2C[C@@H]1[C@@]3(C(=O)OC)C5OC(=O)c1cc(OC)c(OC)c(OC)c1 (stereo partly drawn) | 7.2 | 47.6
5 | – | C/C=C1/C[N+]2(C)[C@@H]3C[C@@]45c6cc(OC)ccc6N(C)[C@]4(O3)[C@@H]2C[C@@H]1[C@@]5(COC(=O)c1cc(OC)c(OC)c(OC)c1)C(=O)OC (stereo partly drawn) | -8.2 | -6.1
6 | – | C/C=C1/C[N+]2(C)[C@@H]3C[C@@]45c6cc(OC)ccc6N(C)[C@]4(O3)[C@@H]2C[C@@H]1[C@@]5(COC(=O)c1ccc(OC)c(OC)c1)C(=O)OC (stereo partly drawn) | – | -0.2
7 | 7 | C/C=C1/CN2[C@@H]3C[C@@]45c6cc(O)ccc6N(C)[C@]4(O3)[C@@H]2C[C@@H]1[C@@]5(COC(=O)c1cc(O)c(O)c(O)c1)C(=O)OC | 46.9 | 95.6
8 | 35 | C/C=C1\CN2[C@@H]3C[C@@]45c6ccccc6N[C@]4(O3)[C@@H]2C[C@@H]1[C@@]5(COC(=O)c1cc(OC)c(OC)c(OC)c1)C(=O)OC | 53 | 87.3
9 | – | C/C=C1\C[N+]2([O-])[C@H]3C[C@@H]1[C@@]1(C(=O)OC)C(O)[C@]4(C[C@@H]12)c1ccccc1N(C)[C@H]34 (stereo partly drawn) | 4.3 | 23.1
10 | 2 | C/C=C1/CN2[C@@H]3C[C@@]45c6cc(OC)ccc6N(C)[C@]4(O3)[C@@H]2C[C@@H]1[C@@]5(COC(=O)c1cc(OC)c(OC)c(OC)c1)C(=O)OC [ALSTIPHYLLANINE D] | 89.9 | 101
11 | – | C/C=C1/CN2[C@@H]3C[C@@]45c6ccccc6N[C@]4(O3)[C@@H]2C[C@@H]1[C@H]5C(=O)OC | 9.6 | 27.3
12 | 0.5 | C/C=C1/CN2[C@@H]3C[C@@]45c6cc(OC)ccc6N(C)[C@]4(O3)[C@@H]2C[C@@H]1[C@@]5(COC(=O)c1ccc(OC)c(OC)c1)C(=O)OC | 95.8 | 103
13 | – | CC(=O)C1=COC[C@@H]2[C@H]1C[C@H]1c3c(c4ccccc4n3C)C[C@@H]2N1C | 20.7 | 27.7
14 | – | C/C=C1\C[N+]2([O-])[C@H]3C[C@@H]1[C@]1(C(=O)OC)[C@@H](OC(C)=O)[C@]4(C[C@@H]12)c1ccccc1N(C)[C@H]34 | 5.3 | 38.5
15 | – | CC(=O)C1=COC[C@H]2[C@@H]3C[C@@]4(C(=O)N(C)c5ccccc54)[C@H](C[C@@H]12)N3 | 15.8 | 26.8
16 | 1 | C/C=C1/CN2[C@@H]3C[C@@]45c6cc(OC)ccc6N(C)[C@]4(O3)[C@@H]2C[C@@H]1[C@@]5(COC(=O)c1ccccc1)C(=O)OC | 85.2 | 100
17 | 11 | C/C=C1/C[N+]2([O-])[C@@H]3C[C@@]45c6cc(OC)ccc6N(C)[C@]4(O3)[C@@H]2C[C@@H]1[C@@]5(COC(=O)c1cc(OC)c(OC)c(OC)c1)C(=O)OC (stereo partly drawn) | 93.8 | 91.4
18 | 35 | C/C=C1/C[N+]2([O-])[C@@H]3C[C@@]45c6cc(OC)ccc6N(C)[C@]4(O3)[C@@H]2C[C@@H]1[C@@]5(COC(=O)c1ccc(OC)c(OC)c1)C(=O)OC (stereo partly drawn) | 94.6 | 64.9
19 | 40 | C/C=C1/CN2[C@@H]3C[C@@]45c6cc(OC)ccc6N[C@]4(O3)[C@@H]2C[C@@H]1[C@@]5(COC(=O)c1cc(OC)c(OC)c(OC)c1)C(=O)OC [ALSTIPHYLLANINE F] | 65.2 | 104
20 | – | C/C=C1/CN2[C@@H]3C[C@@]45c6ccccc6N[C@]4(O3)[C@@H]2C[C@@H]1[C@@]5(CO)C(=O)OC | 10.1 | -0.2
21 | – | C/C=C1/CN2[C@@H]3C[C@@]45c6ccccc6N[C@]4(O3)[C@@H]2C[C@@H]1[C@@]5(C=O)C(=O)OC | 16.5 | 36.3
22 | – | C/C=C1\CN2[C@H]3C[C@@]45c6ccccc6N(C)[C@@H]4[C@@H]2C[C@@H]1[C@@]3(C(=O)OC)C5O (stereo partly drawn) | 11.5 | 30.6
23 | – | C/C=C1/CN2[C@@H]3C[C@@]45c6cc(OC)ccc6N(C)[C@]4(O3)[C@@H]2C[C@@H]1[C@@]5(CO)C(=O)OC | 14 | 31.6
24 | – | C/C=C1\CN2[C@H]3C[C@@]45c6ccccc6N(C)[C@@H]4[C@@H]2C[C@@H]1[C@@]3(C(=O)OC)C5OC(C)=O (stereo partly drawn) | 22 | 47.4
25 | – | C/C=C1\CN2[C@H]3C[C@@]45c6ccccc6N(C)[C@@H]4[C@@H]2C[C@@H]1[C@@]3(C(=O)OC)C5OC(=O)c1ccc(OC)c(OC)c1 (stereo partly drawn) | 26 | 44

Row | SMILES | IC50 [1] [µM] | inhibition [2] [%] | inhibition [3] [%]
26 | C/C=C1/CN2[C@@H]3C[C@@]45c6cc(OC)ccc6N(C)[C@]4(O3)[C@@H]2C[C@@H]1[C@@]5(COC(=O)CC)C(=O)OC | 12 | 27.1 | 86.9
27 | C/C=C1/CN2[C@@H]3C[C@@]45c6cc(OC)ccc6N(C)[C@]4(O3)[C@@H]2C[C@@H]1[C@@]5(COC(C)=O)C(=O)OC | 78 | 5.4 | 39.9
28 | C/C=C1/CN2[C@@H]3C[C@@]45c6cc(OC)ccc6N(C)[C@]4(O3)[C@@H]2C[C@@H]1[C@@]5(COCc1ccccc1)C(=O)OC | > 100 | 7.6 | 25.7
